Experimental data from different studies.
MALT1: Mucosa-associated lymphoid tissue lymphoma translocation protein 1 (MALT1, Homo sapiens, UniProt Q9UDY8)
HTR2A: 5-hydroxytryptamine receptor 2A (HTR2A, Homo sapiens, UniProt P28223)
PDE5A: cGMP-specific 3',5'-cyclic phosphodiesterase (PDE5A, Homo sapiens, UniProt O76074)
SIGMAR1: Sigma non-opioid intracellular receptor 1 (SIGMAR1, Homo sapiens, UniProt Q99720)
PROC: Vitamin K-dependent protein C (PROC, Homo sapiens, UniProt P04070)

| Compound | target | assay | conditions | inhibition [%] |
| --- | --- | --- | --- | --- |
| CCOC(=O)c1ccc(OC(=O)CCCCCNC(=N)N)cc1 | MALT1 | enzyme activity, inhibitor | 10 µM | 46 |
| OC[C@@]12C[C@@H]1[C@@H](n1cnc3c(NC(C4CCCC4)C4CCCC4)nc(Cl)cc31)[C@H](O)[C@@H]2O | HTR2A | ligand displacement, radioligand | 10 µM | 1 |
| Cc1ncc(C)n2nc(/C=C/c3nc(N4CCCC4)cc(N4CCOCC4)n3)nc12 | PDE5A | enzyme activity, inhibitor | 10 µM | 38 |
| CC(C)[C@H](NC(=O)OCc1ccccc1)C(=O)N[C@@H](CCCN=C(N)N)C(=O)N1CCC[C@H]1C(=O)N[C@@H](CCCN=C(N)N)C(=O)CF | MALT1 | enzyme activity, inhibitor | 1 nM | 9 |
| CCN(CC)CCCC[C@H](NC(=O)[C@H](CC(C)C)NC(=O)[C@H](C)NC(=O)[C@H](Cc1ccccc1)NC(=O)c1ccc(C(C)(C)C)cc1)C(=O)N[C@@H](CO)C(=O)OC | Adenosine receptor A2a (ADORA2A, Homo sapiens, UniProt P29274) | ligand displacement, radioligand | 10 µM | -2 |
| Clc1ccc2c(C3CCN(CCc4c[nH]c5ccccc45)CC3)c[nH]c2c1 | Endothelin-1 receptor (EDNRA, Homo sapiens, UniProt P25101) | ligand displacement, radioligand | 10 µM | -12 |
| CC(C)=CCCC1(C)C=Cc2c(O)c3c(c(CC=C(C)C)c2O1)OC12C(=CC4CC1C(C)(C)OC2(C/C=C(/C)C(=O)O)C4O)C3=O (centres unmarked) | Histone-lysine N-methyltransferase EHMT1 (EHMT1, Homo sapiens, UniProt Q9H9B1) | cell-free assay | 10 µM | -4 |
| CC(C)Cn1cnc2c(N)nc3ccccc3c21 | SIGMAR1 | ligand displacement, radioligand | 10 µM | 15 |
| c1ccc(C(NCCNC(c2ccccc2)c2ccccc2)c2ccccc2)cc1 | PDE5A | enzyme activity, inhibitor | 10 µM | 0 |
| CC(C)N1CCC[C@H]1CNC(=O)c1cn(C2CCCC2)c(=O)c2c1c1ccccc1n2C | SIGMAR1 | ligand displacement, radioligand | 10 µM | 47 |
| CN(CCN1CCC(OC(=O)Nc2ccccc2-c2ccccc2)CC1)C(=O)c1ccc(CN2CCC(C(N)=O)CC2)cc1 | PDE5A | enzyme activity, inhibitor | 1 µM | 0 |
| COCc1c(-c2cc3cc(C)cc(OC)c3s2)c2c(N)ncnn2c1CN1CCNC(=O)C1 | PDE5A | enzyme activity, inhibitor | 10 µM | 8 |
| N=C(N)c1ccc2cc(OC(=O)c3ccc(N=C(N)N)cc3)ccc2c1 | MALT1 | enzyme activity, inhibitor | 10 µM | 49 |
| Cn1cc(-c2cc(F)cc(N3CCn4c(cc5c4CCCC5)C3=O)c2CO)cc(Nc2ccc(N3CCN(C4COC4)CC3)cn2)c1=O | Phosphatidylinositol 4-phosphate 3-kinase C2 domain-containing subunit beta (PIK3C2B, Homo sapiens, UniProt O00750) | enzyme activity, inhibitor | 0.1 µM | 10 |
| C#Cc1n[nH]c2c(-c3cn(C(C)c4ccccn4)c(=O)[nH]c3=O)cc(F)cc12 (centres unmarked) | Cytoplasmic tyrosine-protein kinase BMX (BMX, Homo sapiens, UniProt P51813) | enzyme activity, inhibitor | 1 µM | 0.9 |
| [H]/N=C(/N)c1ccc(NCc2nc3cc(C(=O)N(CCC(=O)O)c4ccccn4)ccc3n2C)cc1 | PROC | enzyme activity, inhibitor | 20 µM | 95 |
| Cn1cc(-c2cccc(N3CCc4c(sc5c4CC(C)(C)C5)C3=O)c2CO)cc(Nc2ccncn2)c1=O | Sphingosine kinase 1 (SPHK1, Homo sapiens, UniProt Q9NYA1) | enzyme activity, inhibitor | 1 µM | 5 |
| O=C(Nc1cccnn1)N1CCN([C@@H]2CCOc3cc(C(F)(F)F)ccc32)CC1 | PDE5A | enzyme activity, inhibitor | 20 µM | 5 |
| O[C@H]1[C@H](n2cnc3c(NC(C4CCCCC4)C4CCCCC4)nc(Cl)nc32)[C@H]2C[C@@]2(CCl)[C@H]1O | HTR2A | ligand displacement, radioligand | 10 µM | 21 |
| CN(C)C(=O)COC(=O)Cc1ccc(OC(=O)c2ccc(NC(=N)N)cc2)cc1 | PROC | enzyme activity, inhibitor | 10 µM | 77 |
